Screening results from PubChem.
In the library only some 2.3% were active in any assay of this set; here they are far more common.
PLC-beta3 inh: blocks human PLC-beta3 enzyme activity; Q01970; Purified PLC-beta3, fluorogenic substrate, fluorescence; inhibition, % at 12.2 µM; actives 0.18% (n = 370,000); AID 720704;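 further: 0% = median of compound wells on plate and 100% = full blocker control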
DDE Tn7 FP inh: DD(E)-Tn7 binding inhibition, primary FP screen; FP displacement of FITC-Tn7 peptide from fibrin DD(E); 0% = median of compound wells per plate; actives 0.13% (n = 370,000); P02675; inhibition, % at 8.3 µM;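 active means inhibition above the mean of compounds falling within the control limits plus 3 SD of them, cut at about 14% in these data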;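 further: 0% = plate median of compound wells and 100% = 10 µM Aha-Tn7 peptide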
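Assay system: Human fibrin DD(E) protein | Medium: Tris buffer with calcium and detergent, pH 7.8 | Reagent: 0.1 µM fluorescent Tn7 | Compound dosing: Single point at 8.3 µM | Times: 10 min preincubation, 3 h with tracer, room temperature | Detection: Fluorescence polarization of the labelled Tn7 tracer | Controls: Aha-Tn7 high control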
DDE Tn6 FP inh: DD(E)-Tn6 binding inhibition, primary FP screen. P02675. Fibrin DD(E) TRITC-Tn6 fluorescence polarization displacement. inhibition, % at 8.3 µM. actives 0.21% (n = 370,000);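 active means inhibition above a per-campaign cutoff: mean of compounds within control limits plus 3 SD, cut at about 15% in these data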;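 further: 0% = median of all compound wells on the plate and 100% = blocking peptide control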
PLCg1 inh: inhibitors of human phospholipase C gamma1; inhibition, % at 12.2 µM; AID 720700; actives 0.84% (n = 370,000); purified PLC-gamma1, fluorogenic substrate, fluorescence; in the data active means inhibition above about 9.5%
ADAM10 inh: inhibitors of human ADAM10. O14672. recombinant ADAM10, EDANS/DABCYL FRET peptide cleavage, 3 h. inhibition, % at 7 µM. actives 0.62% (n = 370,000). AID 720582;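 active means inhibition above a per-campaign cutoff equal to the mean of compounds falling between control-based bounds plus 3 SD, cut at about 20% in these data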;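 further: 0% = DMSO wells while the 100% control is not disclosed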
ADAM17 inh: inhibits human ADAM17; P78536; recombinant ADAM17, EDANS/DABCYL FRET peptide cleavage; inhibition, % at 6.95 µM; actives 0.83% (n = 370,000); AID 720648;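 active means inhibition above the mean of compounds lying between control limits plus 3 SD, set per campaign, cut at about 8.5% in these data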;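 further: 0% = DMSO-only wells as the low control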
PLCgamma1 ctr: inhibits human PLC-gamma1 in PLC-beta3 counter-screen. inhibition, % at 12.3 µM. shares compounds with PLCg1 inh. AID 743258. actives 3.1% (n = 3,300). purified PLC-gamma1, fluorogenic substrate, fluorescence; in the data active means inhibition above about 9.5%
PLCbeta3 conf: human PLC-beta3 inhibition, confirmation. shares compounds with PLCg1 inh. purified PLC-beta3, fluorogenic substrate fluorescence. inhibition, % at 12.3 µM. actives 1% (n = 3,300)
Active calls of the source: *. Unless noted, no stated cut-off is given here; in the data, active means inhibition above about 11%; inactive means the rest.

Screening C#CCN1CC(N(C)CCOC(=O)c2cccs2)CS1(=O)=O (centres undefined) returned PLC-beta3 inh 0, DDE Tn7 FP inh -6, DDE Tn6 FP inh -3, PLCg1 inh 3, ADAM10 inh -1 and ADAM17 inh 2.
For COc1ccc(NC(=O)CCCN2C(=O)CCC2=O)cc1Cl the results were PLC-beta3 inh 3, DDE Tn7 FP inh -8, DDE Tn6 FP inh 5, PLCg1 inh 11*, ADAM10 inh 0, ADAM17 inh 3, PLCgamma1 ctr -5 and PLCbeta3 conf -1.
Screening CC(C)(C)OC(=O)N1CCC(c2ccc[nH]2)(c2c[nH]c3ccccc23)CC1 returned PLC-beta3 inh 0, DDE Tn7 FP inh -3, DDE Tn6 FP inh -7, PLCg1 inh -1, ADAM10 inh 2 and ADAM17 inh 0.
`CN(CC(O)CN)CC(O)CN1CCCCC1` (centres undefined) gave PLC-beta3 inh 2, DDE Tn7 FP inh -3, DDE Tn6 FP inh -5, PLCg1 inh 9.6*, ADAM10 inh -4, ADAM17 inh 2, PLCgamma1 ctr -4 and PLCbeta3 conf -2.
Screening CCCCNC(=S)N(C)N=C1CCC(c2ccccc2)CC1 (centres undefined) returned PLC-beta3 inh 1, DDE Tn7 FP inh 0, DDE Tn6 FP inh -1, PLCg1 inh -2, ADAM10 inh -1 and ADAM17 inh -4.
`COc1ccc(CN2C[C@]3(C=C(C)Cn4c(=O)n(-c5ccccc5)c(=O)n43)N=C2NC(=O)c2ccccc2)c(OC)c1` gave PLC-beta3 inh -9, DDE Tn7 FP inh 4, DDE Tn6 FP inh -4, PLCg1 inh -7, ADAM10 inh 9 and ADAM17 inh -1.
For CN(C(=O)COC(=O)c1ccc2ccccc2n1)C1CCCCC1 the results were PLC-beta3 inh 4, DDE Tn7 FP inh -6, DDE Tn6 FP inh -5, PLCg1 inh 10*, ADAM10 inh -13, ADAM17 inh 6, PLCgamma1 ctr -5 and PLCbeta3 conf -1.
`c1ccc2c(C3OCC4(CCCC4)CO3)cccc2c1` gave PLC-beta3 inh 2, DDE Tn7 FP inh -4, DDE Tn6 FP inh -4, PLCg1 inh 9.6*, ADAM10 inh -9, ADAM17 inh 4, PLCgamma1 ctr -1 and PLCbeta3 conf -2.
For CC(=O)N1c2ccccc2Oc2cc3ccccc3cc21 the results were PLC-beta3 inh 1, DDE Tn7 FP inh -7, DDE Tn6 FP inh -3, PLCg1 inh 2, ADAM10 inh 5 and ADAM17 inh 4.
Screening Cc1cccc(OCCCn2c(CO)nc3ccccc32)c1 returned PLC-beta3 inh 3, DDE Tn7 FP inh 7, DDE Tn6 FP inh -3, PLCg1 inh 12*, ADAM10 inh 3, ADAM17 inh 5, PLCgamma1 ctr -4 and PLCbeta3 conf -1.
Screening CC(C)NC(=O)CC1C(=O)N(Cc2ccccc2)C(C)c2nc3ccccc3n21 (centres undefined) returned PLC-beta3 inh 4, DDE Tn7 FP inh -3, DDE Tn6 FP inh 1, PLCg1 inh 13*, ADAM10 inh 1, ADAM17 inh 4, PLCgamma1 ctr -2 and PLCbeta3 conf -1.
`CC1CCCCC1C(=O)N1CCC(Oc2cccnc2)CC1` (centres undefined) gave PLC-beta3 inh 2, DDE Tn7 FP inh 6, DDE Tn6 FP inh -2, PLCg1 inh 1, ADAM10 inh -5 and ADAM17 inh -5.
`O=C(O)C1C2C=CC(C3CC23)C1C(=O)O` (centres undefined) gave PLC-beta3 inh -1, DDE Tn7 FP inh -13, DDE Tn6 FP inh -5, PLCg1 inh 10*, ADAM10 inh 1, ADAM17 inh 3, PLCgamma1 ctr -5 and PLCbeta3 conf -4.
